ChEMBL document CHEMBL1123791, “3'-substituted 2',3'-dideoxynucleoside analogues as potential anti-HIV (HTLV-III/LAV) agents” (J Med Chem, 1987)

Columns and labels:
MT4 [1] = assay: Toxicity was determined by evaluation of cluster morphology and reclustering properties in mock infected MT-4 cells at 125 uM concentration; format: cell-based; settings: human, mt4, 125 µM
[2] = Therapeutic index (Ratio = ID50/ED50).
MT4 [3] = assay: Protection was determined by evaluation of cluster morphology and reclustering properties in […] MT-4 cells at 0.2 uM concentration; Range is 40-60; format: functional, Homo sapiens
In short: (§1)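 MT4 cells infected with HIV (300 CCID50/well) were seeded at 2.5×10^5 cells/mL with compound at 125, 5, 0.2, 0.008 or 0.00032 µM and kept 5 days at 37 °C. Clusters were scored microscopically, dispersed by pipetting, and reclustering assessed after 4 h at 37 °C. Scoring: +++ >90% protection.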

ATH-8 cell line [4] = assay: Protection of ATH8 cells against the cytopathic effect of HIV.; format: functional; settings: Homo sapiens, read-out: ED50 (the source's name)
MT4 [5] = assay: Toxicity was determined by evaluation of cluster morphology and reclustering properties in mock infected MT-4 cells at 0.2 uM concentration; format: cell-based; settings: human, mt4, 0.2 µM
MT4 [6] = assay: Protection was determined by evaluation of cluster morphology and reclustering properties in […] at 0.008 uM concentration.; format: functional, Homo sapiens
MT4 [7] = assay: Toxicity was determined by evaluation of cluster morphology and reclustering properties in mock infected MT-4 cells at 5 uM concentration; format: cell-based; settings: human, mt4, 5 µM
In short: (§2)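 Mock-infected MT4 cells were seeded at 2.5×10^5 cells/mL with compound at 125–0.00032 µM and cultured 5 days at 37 °C. Cluster morphology was scored microscopically, then cells were dispersed by pipetting and reclustering read after 4 h. Scoring: ++ >90%, + 10–40%, − <10% toxicity.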

MT4 [8] = assay: Protection was determined by evaluation of cluster morphology and reclustering properties in […] MT-4 cells at 5 uM concentration.; format: functional, Homo sapiens; in short: as §1
ATH-8 cell line [9] = assay: Required dose to reduce viability of normal uninfected ATH8 cells.; format: functional; settings: Homo sapiens, read-out: ID50 (the source's name)
MT4 [10] = assay: Protection was determined by evaluation of cluster morphology and reclustering properties in […] MT-4 cells at 5 uM concentration; Range is 10-40; format: functional, Homo sapiens; in short: as §1
MT4 [11] = assay: Protection was determined by evaluation of cluster morphology and reclustering properties in […] MT-4 cells at 0.2 uM concentration; format: functional, Homo sapiens
MT4 [12] = assay: Protection was determined by evaluation of cluster morphology and reclustering properties in mock infected MT-4 cells at 125 uM concentration; format: functional, Homo sapiens; settings: in the assay text read “HIV infected” for “mock infected”; in short: as §1
MT4 [13] = assay: Toxicity was determined by evaluation of cluster morphology and reclustering properties in mock infected MT-4 cells at 0.008 uM concentration; format: cell-based; settings: human, mt4, 0.008 µM; in short: as §2
MT4 [14] = assay: Toxicity was determined by evaluation of cluster morphology and reclustering properties in mock infected MT-4 cells at 125 uM concentration; Range is 10-40; format: cell-based; settings: human, mt4, 125 µM; in short: as §2
MT4 [15] = assay: Toxicity was determined by evaluation of cluster morphology and reclustering properties in mock infected MT-4 cells at 0.00032 uM concentration; format: cell-based; settings: human, mt4, 0.00032 µM; in short: as §2
MT4 [16] = assay: Protection was determined by evaluation of cluster morphology and reclustering properties in […] MT-4 cells at 0.00032 uM concentration; format: functional, Homo sapiens; in short: as §1

| SMILES | Toxicity (MT4 [1]) | selectivity ratio [2] | Protection (MT4 [3]) | EC50 (ATH-8 cell line [4]) | Toxicity (MT4 [5]) | Protection (MT4 [6]) | Toxicity (MT4 [7]) | Protection (MT4 [8]) | IC50 (ATH-8 cell line [9]) | Protection (MT4 [10]) | Protection (MT4 [11]) | Protection (MT4 [12]) | Toxicity (MT4 [13]) | Toxicity (MT4 [14]) | Toxicity (MT4 [15]) | Protection (MT4 [16]) | Toxicity (MT4 [1]; 125 µM) | Toxicity (MT4 [7]; 5 µM) |
| --- | --- | --- | --- | --- | --- | --- | --- | --- | --- | --- | --- | --- | --- | --- | --- | --- | --- | --- |
| Nc1ccn([C@H]2C=C[C@@H](CO)O2)c(=O)n1 | > 90% | 100 | 40% | 0.3 µM | < 10% | <10% | < 10% | >90% | 30 µM |  |  |  |  |  |  |  |  |  |
| CNc1nc(=O)n(C2CC(N=[N+]=[N-])C(CO)O2)cc1C (configuration not stated) | < 10% |  |  | > 100 µM | < 10% |  | < 10% |  | > 100 µM | 10% | <10% | >90% |  |  |  |  |  |  |
| Nc1ccn([C@H]2CC[C@@H](CO)O2)c(=O)n1 [ZALCITABINE] | > 90% | 175 | 40% | 0.2 µM | < 10% | <10% | < 10% | >90% | 35 µM |  |  |  |  |  |  |  |  |  |
| CCc1cn(C2CCC(CO)O2)c(=O)[nH]c1=O (configuration not stated) | < 10% |  |  |  | < 10% | <10% | < 10% | <10% |  |  | <10% | <10% | < 10% |  |  |  |  |  |
| CCSC1CC(n2cc(C)c(=O)[nH]c2=O)OC1CO (configuration not stated) | > 90% | < 1 |  | > 100 µM | < 10% | <10% | < 10% |  | 100 µM | 10% | <10% |  |  |  |  |  |  |  |
| Cc1cn([C@H]2C[C@H](SC#N)[C@@H](CO)O2)c(=O)[nH]c1=O | > 90% |  |  | > 100 µM | < 10% | <10% | < 10% |  | > 100 µM | 10% | <10% |  |  |  |  |  |  |  |
| Cc1cn([C@H]2C[C@@H](OS(C)(=O)=O)[C@@H](CO)O2)c(=O)[nH]c1=O |  |  |  | > 100 µM | < 10% |  | < 10% | <10% | > 100 µM |  | <10% | >90% |  | 10% |  |  |  |  |
| Nc1ncnc2c1ncn2[C@H]1C=C[C@@H](CO)O1 | > 90% | 1.3 |  | 40 µM | < 10% |  | < 10% | <10% | 52 µM |  | <10% | <10% | < 10% |  | < 10% |  |  |  |
| Cc1cn(C2CC(Cl)C(CO)O2)c(=O)[nH]c1=O (configuration not stated) | > 90% |  |  | > 500 µM | < 10% | <10% | < 10% |  | > 500 µM | 10% | <10% |  |  |  |  |  |  |  |
| Cc1cn([C@H]2C[C@H](OCC(=O)[O-])[C@@H](CO)O2)c(=O)[nH]c1=O.[Na+] | < 10% |  |  | > 100 µM | < 10% |  | < 10% | <10% | > 100 µM |  | <10% | <10% |  |  |  |  |  |  |
| Nc1ncnc2c1ncn2[C@H]1C[C@H](F)[C@@H](CO)O1 | < 10% |  |  |  | < 10% |  | < 10% |  |  |  |  |  |  |  |  |  |  |  |
| Cc1cn(C2CC(Br)C(CO)O2)c(=O)[nH]c1=O (configuration not stated) | > 90% | < 0.4 |  | > 500 µM | < 10% | <10% | < 10% |  | 180 µM | 10% | <10% |  |  |  |  |  |  |  |
| Cc1cn([C@H]2C[C@H](I)[C@@H](CO)O2)c(=O)[nH]c1=O | > 90% |  |  | > 500 µM | < 10% | <10% | < 10% | <10% | > 500 µM |  | <10% |  |  |  |  |  |  |  |
| O=c1ccn(C2CCC(CO)O2)c(=O)[nH]1 (configuration not stated) | < 10% |  |  | > 500 µM | < 10% |  | < 10% | <10% | > 500 µM |  | <10% | >90% |  |  |  |  |  |  |
| CCc1cn([C@H]2C[C@H](N=[N+]=[N-])[C@@H](CO)O2)c(=O)[nH]c1=O | > 90% |  |  | > 100 µM | < 10% | <10% | < 10% |  | > 100 µM | 10% | <10% |  |  |  |  | <10% |  |  |
| CCO[C@H]1C[C@H](n2cc(C)c(=O)[nH]c2=O)O[C@@H]1CO | > 90% |  |  | > 100 µM | < 10% | <10% | < 10% |  | > 100 µM | 10% | <10% |  |  |  |  |  |  |  |
| O=c1ccn([C@H]2C=C[C@@H](CO)O2)c(=O)[nH]1 | > 90% | < 1.1 |  | > 100 µM | < 10% | <10% | < 10% | <10% | 107 µM |  | <10% |  |  |  |  |  |  |  |
| Cc1cn([C@H]2C[C@H](N=[N+]=[N-])[C@@H](CO)O2)c(=O)[nH]c1=O (stereo in doubt; 9k) [ZIDOVUDINE] |  |  |  |  | < 10% |  |  | <10% |  |  | <10% | <10% |  |  |  |  | < 10% | < 10% |
| Nc1ncnc2c1ncn2[C@H]1C[C@H](O)[C@@H](CO)O1 [DEOXYADENOSINE] |  |  |  | > 100 µM | < 10% |  | < 10% | <10% | > 100 µM |  | <10% | <10% |  | 10% |  |  |  |  |
| Cc1cn([C@H]2C[C@H](OS(C)(=O)=O)[C@@H](CO)O2)c(=O)[nH]c1=O | < 10% |  |  | > 100 µM | < 10% |  | < 10% |  | > 100 µM | 10% | <10% | >90% |  |  |  |  |  |  |
